Here are results for 7 molecules from ChEMBL document CHEMBL1124334, “Hypolipidemic 2-[4-(1,1-dimethylethyl)phenyl]-4H-3,1-benzoxazin-4-ones. Structure-activity relationships of a novel series of high-density lipoprotein elevators” (1989).

What all share (type): functional
The species named for test [1] is Rattus norvegicus. Kind of test: The compound was tested for % change in plasma triglycerides in normocholesterolemic rats at 0.2 % composition of dose with diet given in a period of 3 days. A digest of the protocol:
(§1)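 Young male Wistar rats (120–150 g) fed basal powdered rodent diet ad libitum, with compound mixed into the diet at 0.2% w/w for 3 or 7 days. Plasma triglyceride and total cholesterol were then measured by standard enzymatic methods. Results are % change relative to controls.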

Test [2] relates to Rattus norvegicus. Kind of test: Percent change in plasma HDL cholesterol in cholesterol-fed rats at 200 mg/kg dose given in a period of 3 days. A digest of the protocol: (§2)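 Young male Wistar rats (120–150 g), groups of eight, fed ad libitum rodent diet with 0.5% w/w cholesterol and 0.25% cholic acid for 10 days. Compound suspended in 0.5% w/w tragacanth mucilage and given daily by stomach tube over the final 3 days; controls got vehicle. After overnight starvation, rats were killed 3 h post final dose and cardiac blood taken into heparin.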

Test [3] deals with Rattus norvegicus. Kind of test: Percent change in plasma total cholesterol in cholesterol-fed rats at 200 mg/kg dose given in a period of 3 days. The method in brief:
as §2

The nature of test [4]: Ratio of plasma HDL cholesterol/total cholesterol at 25 mg/kg for 3 days. A digest of the protocol: as §2
Test [5] deals with Rattus norvegicus. Kind of test: Percent change in plasma triglycerides in cholesterol-fed rats at 200 mg/kg dose given in a period of 3 days. The method in brief: as §2
Test [6] is filed under the species Rattus norvegicus. Kind of test: Change in plasma total cholesterol in normocholesterolemic rats at 0.2 % composition of dose with diet given in a period of 3 days. A digest of the protocol:
as §1

The test system of test [7] is Rattus norvegicus. The test can be described thus: The compound was tested for % change in plasma HDL cholesterol in cholesterol-fed rats at 200 mg/kg dose given in a period of 3 days;. The method in brief: as §2
Test [8] concerns Rattus norvegicus. Kind of test: Ratio of plasma HDL cholesterol/total cholesterol at 200 g/kg for 3 days. To be noted: in the assay text read “200 mg/kg” for “200 g/kg”. A digest of the protocol:
as §2

For test [9], the species on record is Rattus norvegicus. Kind of test: Change in plasma triglycerides in normocholesterolemic rats at 0.2 % composition of dose with diet given in a period of 3 days. A digest of the protocol: as §1
For test [10], the species on record is Rattus norvegicus. The test can be described thus: Tested for % change in plasma triglycerides in normocholesterolemic rats at 0.2 % composition of dose with diet given in a period of 3 days. The method in brief:
as §1

The species entered for test [11] is Rattus norvegicus. The test can be described thus: Tested for % change in plasma total cholesterol in normocholesterolemic rats at 0.2 % composition of dose with diet given in a period of 3 days. A digest of the protocol: as §1
In test [12] the test system is Rattus norvegicus. The test can be described thus: The compound was tested for % change in plasma HDL cholesterol in cholesterol-fed rats at 50 mg/kg dose given in a period of 3 days. A digest of the protocol: as §2
The species entered for test [13] is Rattus norvegicus. The test can be described thus: The compound was tested for % change in plasma total cholesterol in normocholesterolemic rats at 0.2 % composition of dose with diet given in a period of 7 days. A digest of the protocol: as §1
The test system of test [14] is Rattus norvegicus. The test can be described thus: The compound was tested for % change in plasma total cholesterol in cholesterol-fed rats at 100 mg/kg dose given in a period of 3 days. A digest of the protocol: as §2
Test [15] deals with Rattus norvegicus. The test can be described thus: The compound was tested for % change in plasma total cholesterol in cholesterol-fed rats at 50 mg/kg dose given in a period of 3 days. The method in brief:
as §2

Test [16] deals with Rattus norvegicus. The test can be described thus: The compound was tested for % change in plasma triglycerides in cholesterol-fed rats at 100 mg/kg dose given in a period of 3 days. The method in brief: as §2
Test [17] is described as follows: Ratio of plasma HDL cholesterol/total cholesterol at 100 mg/kg for 3 days. A digest of the protocol:
as §2

The species named for test [18] is Rattus norvegicus. Kind of test: The compound was tested for % change in plasma triglycerides in normocholesterolemic rats at 0.2 % composition of dose with diet given in a period of 7 days. The method in brief:
as §1

In test [19] the test system is Rattus norvegicus. The test can be described thus: The compound was tested for % change in plasma triglycerides in cholesterol-fed rats at 50 mg/kg dose given in a period of 3 days. The method in brief:
as §2

Test [20] deals with Rattus norvegicus. Kind of test: The compound was tested for % change in plasma HDL cholesterol in cholesterol-fed rats at 100 mg/kg dose given in a period of 3 days. A digest of the protocol: as §2
Test [21] is described as follows: Ratio of plasma HDL cholesterol/total cholesterol at 50 mg/kg for 3 days. The method in brief:
as §2

The species named for test [22] is Rattus norvegicus. Kind of test: tested for % change in plasma triglycerides in normocholesterolemic rats at 0.2 % composition of dose with diet given in a period of 3 days. A digest of the protocol:
as §1

Test [23] concerns Rattus norvegicus. Kind of test: The compound was tested for % change in plasma total cholesterol in cholesterol-fed rats at 25 mg/kg dose given in a period of 3 days. The method in brief:
as §2

In test [24] the test system is Rattus norvegicus. The test can be described thus: The compound was tested for % change in plasma HDL cholesterol in cholesterol-fed rats at 25 mg/kg dose given in a period of 3 days. The method in brief:
as §2

For test [25], the system named is Rattus norvegicus. The test can be described thus: % change in plasma triglycerides in cholesterol-fed rats at 100 mg/kg dose given in a period of 3 days administered orally. To be noted: route oral. A digest of the protocol:
as §2

The test system of test [26] is Rattus norvegicus. Kind of test: The compound was tested for % change in plasma triglycerides in cholesterol-fed rats at 25 mg/kg dose given in a period of 3 days. The method in brief:
as §2

Test [27] can be described thus: Ratio of plasma HDL cholesterol/total cholesterol at 200 mg/kg for 3 days. A digest of the protocol:
as §2

Where [28] appears, read: dose 200 mg/kg, in the assay text read “200 mg/kg” for “25 mg/kg”.

For `Cc1ccc2nc(-c3ccc(CC(C)(C)C)cc3)oc(=O)c2c1`, the Change in the test filed under Rattus norvegicus [1] is recorded as 16%; with Rattus norvegicus [2] it was 28%; in the test on Rattus norvegicus [3] it was -12%; in the test with Rattus norvegicus [5], 23%; in the test listed under Rattus norvegicus [6] it was -10%. For the same molecule, the Ratio in test [4] (setting [28]) amounted to 50.

For the molecule `CC(C)(C)c1ccc(C(=O)Nc2ccc(Br)cc2C(=O)[O-])cc1.[Na+]`, the Change was 57% in the test with Rattus norvegicus [7]; -7% with Rattus norvegicus [3]; 15% in the test on Rattus norvegicus [5]; -18% in the test listed under Rattus norvegicus [9]; -42% in the test filed under Rattus norvegicus [6]. Moreover, in the test with Rattus norvegicus [8], the “Change in HDL/total cholesterol ratio” value is given as 64.

Turning to `Cc1ccc(NC(=O)c2ccc(C(C)(C)C)cc2)c(C(=O)O)c1`, the Change in the test listed under Rattus norvegicus [10] is reported as -16%; in the test filed under Rattus norvegicus [11], -15%; with Rattus norvegicus [2] it was 91%; in the test with Rattus norvegicus [3] it was -9%; in the test with Rattus norvegicus [5], 8%. The “Change in HDL/total cholesterol ratio” value with Rattus norvegicus [8] is 47.

In the case of `CC(C)(C)c1ccc(-c2nc3ccc(Br)cc3c(=O)o2)cc1`, the Change is given as 40% in the test on Rattus norvegicus [12]; -39% in the test listed under Rattus norvegicus [13]; -25% in the test with Rattus norvegicus [14]; 74% in the test on Rattus norvegicus [2]; -25% in the test on Rattus norvegicus [3]; -12% with Rattus norvegicus [15]. Moreover, the Change with Rattus norvegicus [16] is recorded as -6%; with Rattus norvegicus [5] it was -3%; in the test filed under Rattus norvegicus [18], -40%; in the test with Rattus norvegicus [19], 6%; in the test with Rattus norvegicus [20], 71%; in the test filed under Rattus norvegicus [6], -47%. In addition, in the test listed under Rattus norvegicus [22], the Change was -16%. For the same molecule, the Ratio is recorded as 110 in [17] and 49 in [21]. The “Change in HDL/total cholesterol ratio” value in the test with Rattus norvegicus [8] came out at 114.

With `Cc1ccc2nc(-c3ccccc3)oc(=O)c2c1`, the Change in the test listed under Rattus norvegicus [13] was -12%; in the test with Rattus norvegicus [2], -2%; in the test with Rattus norvegicus [3], -2%; in the test on Rattus norvegicus [5] it was -4%; in the test listed under Rattus norvegicus [18], -1%. The Ratio in test [4] (setting [28]) is 4.

Regarding `Cc1ccc2nc(-c3ccc(C(C)(C)C)cc3)oc(=O)c2c1`, the Change in the test on Rattus norvegicus [12] is given as 31%; in the test with Rattus norvegicus [23] it was -5%; in the test listed under Rattus norvegicus [13], -15%; in the test on Rattus norvegicus [14], -34%; in the test with Rattus norvegicus [24], 30%; with Rattus norvegicus [2], 50%. For the same molecule, the Change with Rattus norvegicus [3] was -27%; in the test on Rattus norvegicus [15], -19%; in the test with Rattus norvegicus [25], -18%; with Rattus norvegicus [26], -1%; in the test with Rattus norvegicus [5], -17%; in the test filed under Rattus norvegicus [18] it was -33%. The Change with Rattus norvegicus [19] worked out at 21%; in the test on Rattus norvegicus [20] it was 15%. Moreover, the Ratio was determined as 31 in test [4] (dose 25 mg/kg), 65 in [17], 92 in test [27] and 56 in test [21].

Take `Cc1ccc2nc(-c3cccc(C(C)(C)C)c3)oc(=O)c2c1`: the Change in the test listed under Rattus norvegicus [13] is -4%; in the test on Rattus norvegicus [2], 50%; in the test with Rattus norvegicus [3] it was 43%; with Rattus norvegicus [5], 22%; in the test listed under Rattus norvegicus [18] it was 25%. Also, in test [4] (setting [28]), the Ratio came out at 3.
